Screening results: PubChem BioAssay, Sanford-Burnham Center for Chemical Genomics
EBI2 block: blocks human EBI2 receptor beta-arrestin signaling; P32249; actives 0.81% (n = 360,000); inhibition, % at 5 µM; EBI2 beta-arrestin recruitment, luminescence, 7a,25-OHC stimulated; AID 651636; in the data active = inhibition above about 38%;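 note: enzyme fragment complementation signal reports receptor beta-arrestin coupling in cells; 0% = agonist plus DMSO wells and 100% = wells without agonist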
APJ ag: APJ receptor agonism; activation, % at 20 µM; CHO-K1 APJ PathHunter beta-arrestin, luminescence; 0% DMSO wells, 100% apelin; P35414; actives 0.11% (n = 330,000);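 active = activation more than six SD over the plate average, tested at 20 µM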;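 note: 0% = DMSO alone and 100% = apelin-13 at 10 nM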
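Assay system – PathHunter CHO-K1 APJ (AGTRL-1) beta-arrestin reporter cells · Compound – one dose, 20 µM compound, 1% DMSO · Timing – compound 90 min 25 °C, reagent 1 h · Measured by – luminescence from split beta-galactosidase complementation, Galacton Star/Emerald II substrate · Measure – beta-arrestin recruitment to APJ as agonist activity, luminescent signal · Benchmarks – DMSO vs Apelin-13 10 nM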
APJ antagonist: blocks the human apelin receptor APJ; CHO-K1 APJ beta-arrestin complementation, luminescence; inhibition, % at 20 µM; actives 0.32% (n = 330,000); AID 2521;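 active = inhibition above about 40% at 20 µM, limit read from the data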;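 note: cells challenged with 10 nM apelin-13 agonist together with compound; plate controls were apelin-13 plus DMSO wells for no effect and DMSO wells lacking apelin-13 for full effect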
CXCR6 inh: blocks human CXCR6 beta-arrestin recruitment | O00574 | AID 602244 | actives 0.36% (n = 360,000) | inhibition, % at 20 µM | CHO-K1 PathHunter CXCR6 beta-arrestin, luminescence; in the data active = inhibition above about 34%, passing the limit was not always enough;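 note: antagonist mode with CXCL16 agonist at 10 nM final; 0% = 10 nM CXCL16 with DMSO and 100% = unstimulated wells without agonist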
CCR6 antagonist: blocks CCL20-driven beta-arrestin recruitment at human CCR6; P51684; CHO-K1 CCR6 PathHunter beta-arrestin, luminescence, CCL20-stimulated; inhibition, % at 20 µM; actives 0.49% (n = 340,000);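 active = compounds whose inhibition of the agonist-driven luminescence signal at 20 µM reaches about 50%, limit read from the data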;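 note: cells stimulated with CCL20 at 14 nM final; plate controls were DMSO with CCL20 for no effect and DMSO without agonist for full effect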
Target sequence (P51684 whole entry, looked up): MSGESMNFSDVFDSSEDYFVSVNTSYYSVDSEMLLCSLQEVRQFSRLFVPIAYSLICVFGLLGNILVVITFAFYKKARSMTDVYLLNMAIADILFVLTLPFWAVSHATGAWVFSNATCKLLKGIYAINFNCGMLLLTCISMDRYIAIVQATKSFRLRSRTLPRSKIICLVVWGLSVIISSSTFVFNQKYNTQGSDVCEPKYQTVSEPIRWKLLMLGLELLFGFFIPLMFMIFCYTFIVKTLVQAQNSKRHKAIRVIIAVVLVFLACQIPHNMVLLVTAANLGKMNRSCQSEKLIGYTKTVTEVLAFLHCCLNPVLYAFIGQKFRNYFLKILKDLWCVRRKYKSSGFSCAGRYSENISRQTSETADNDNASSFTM
EBI2 antag conf: EBI2 (human) antagonism, single concentration confirmation. inhibition, % at 5 µM. actives 29% (n = 2,400). shares compounds with EBI2 block. EBI2 beta-arrestin luminescence, 7a,25-OHC antagonism;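 active = inhibition of at least 50%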
EBI2 ag: EBI2 agonism counter-screen | 2,400 tested, under 10 active | AID 652000 | EBI2-expressing cells, agonist mode, luminescence, 60 min; 0% vehicle, 100% 7α,25-dihydroxycholesterol control | activation, % at 5 µM | shares compounds with EBI2 block;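 active = activation of at least 50%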
bGal counter: beta-galactosidase inhibition counter-screen. shares compounds with EBI2 block. purified beta-galactosidase, luminescent Galacton Star, 15 min. inhibition, % at 5 µM. actives 1% (n = 2,400). AID 652176;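 active = replicate-average signal at least 3 plate SD below neutral wells, shown as high inhibition, flagging enzyme-inhibiting false positives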;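 note: 0% = DMSO wells with enzyme and 100% = wells lacking enzyme; higher means stronger loss of beta-gal luminescence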
* hit, by the source's call; . = no result shown. Most compounds without a hit are left out; they make up all but 1.5% or so of the library.

SMILES	EBI2 block	APJ ag	APJ antagonist	CXCR6 inh	CCR6 antagonist	EBI2 antag conf	EBI2 ag	bGal counter
Cc1ccc2c(CC(=O)N3CCN(S(=O)(=O)c4ccc5c(c4)OCCO5)CC3)coc2c1	50*	-1	1	0	-3	13	-1	-10
COc1ccc([C@H]2CC(=O)C=C(/C=C/c3ccc(C(F)(F)F)cc3)C2)cc1	65*	-4	8	6	-9	33	0	9
Cc1ccc(OCC(=O)N2CCN(C(=O)c3ccncc3)CC2)cc1	44*	-1	2	-2	-6	27	2	4
O=C(c1cc2ccccc2o1)N1CCN(S(=O)(=O)/C=C/c2ccccc2)CC1	92*	-2	1	-11	23	86*	1	0
O=C(O)Cc1ccc(S(=O)(=O)N2CCCC2)s1	2	-1	-5	0	5	.	.	.
CCOC(=O)c1c(C)[nH]c(C(=O)N(C)CC(=O)Nc2ccc(OC)cc2)c1C	-1	-3	2	1	1	.	.	.
O=C(c1ccccc1)N1CCN(C(=O)c2ccc(OC(F)(F)F)cc2)CC1	53*	0	1	1	0	28	2	11
O=C(CCC1CCCC1)NNC(=O)COc1ccc(Br)cc1	79*	-1	6	2	-1	37	-1	-7
Cc1cccc2c1-c1sc(C(=O)N3CCCCC3)cc1CO2	78*	-3	8	-12	16	71*	0	4
CC(C)CC(=O)N1CCN(C(=O)c2ccc(-c3ccccc3)cc2)CC1	74*	0	16	-18	-5	25	0	7
CCOC(=O)c1c(C)[nH]c(C)c1C(=O)COC(=O)C1CC(=O)N(CCc2ccccc2)C1 (centres undefined)	-4	-5	14	6	2	.	.	.
CCCCc1ccc(NC(=O)CSc2nc(=O)n(CCN(CC)CC)c3c2CCCC3)cc1	51*	1	27	8	13	20	1	3
CN1CCN(c2ccccc2NC(=O)c2ccc(Br)o2)CC1	6	-3	-2	-8	0	.	.	.
CCC(C)Sc1ccc(-c2nc3ccc(Cl)cn3c2NCc2ccccc2)cc1 (centres undefined)	44*	1	-1	-3	9	28	-2	-14
O=C(CCCc1cccs1)NCCc1c[nH]c2ccccc12	46*	1	-1	3	18	20	3	2
COc1cc(OC)cc(C(=O)N2CCN(C(=O)c3cccc(F)c3)CC2)c1	5	-1	1	-5	7	.	.	.
COc1ccc(S(=O)(=O)N2C(=O)/C(=C3\SC(N)=NC3=O)c3ccccc32)cc1	7	0	-21	3	21	.	.	.
CC(C)C[C@@H](CNCC(=O)[C@H](CC(C)C)NC(=O)c1[nH]cnc1C(=O)N[C@@H](C)CN)NC(=O)c1nc[nH]c1C(=O)N[C@@H](CC(=O)O)C(=O)O	-9	.	.	3	-1	.	.	.
O=C(/C=C/c1ccc(Cl)cc1)NC1CC2CCC1C2 (centres undefined)	63*	-2	2	3	21	24	-1	-9
Cc1cc(C(=O)NCC(=O)OCC(=O)N(C2CCCCC2)C2CCCCC2)ccc1[N+](=O)[O-]	81*	-3	8	-2	11	47	-1	-8
CC1=C(CC[C@@H](C)CO)OC2CC3C4CCC5CC(O)CCC5(C)C4CC(=O)C3(C)C12 (some centres undefined)	-26	2	-33	-2	-25	.	.	.
CCN(CC(=O)NCc1ccc(Cl)cc1)C(=O)/C=C/c1ccccc1	76*	-4	11	-4	10	34	1	0
Cc1n[nH]c(=O)c2c(NC(=O)CSc3nncs3)oc(C)c12	-6	-6	-19	2	2	.	.	.
COc1ccc(N2CCN(C(=O)c3cc(=O)c4cc(C)c(C)cc4o3)CC2)cc1	92*	-6	6	-15	-4	87*	0	9
O=C1/C(=C/c2cccc([N+](=O)[O-])c2)CCc2ccccc21	-71	-6	18	15	23	.	.	.
